Here are results for two molecules from ChEMBL document CHEMBL1141811, “Remangilones A-C, new cytotoxic triterpenes from Physena madagascariensis” (J Nat Prod, 1999).

The source made the active and inactive calls. No cut-off for these calls is given here.

The test system of assay [1] is MDA-MB-435. The experiment in a line: Induction of apoptosis in human MDA-MB-435 cells assessed as change in nuclear morphology at 50 nM by fluorescence microscopy. The format is functional, cell-based. The procedure, abridged: (§1)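 MDA-MB-435 cells plated in DFCI-1 medium at (3-5) × 10^4 cells/35-mm dish and attached 24 h (37 °C, 6.5% CO2). Treated 48 h, then attached cells were examined by fluorescence microscopy for nuclear shrinkage and chromatin condensation or fragmentation. 50 nM paclitaxel served as positive control.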

For assay [2], the system named is MDA-MB-435. The experiment in a line: Cytotoxicity against human MDA-MB-435 cells at 2.3 uM treated for 24 hrs and subsequently cultured in drug-free medium for 96 hrs by SRB assay. It counts as functional, cell-based. The procedure, abridged: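 MDA-MB-435 cells in DFCI-1 medium, seeded in triplicate at 4000/well and attached 24 h at 37 °C. Exposed to 2.3 μM compound for 24 h at 37 °C, then cultured in drug-free DFCI-1 medium for 96 h. Viability read by SRB staining with absorbance at 550 nm.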
A general note: In SRB staining, fixed cells bind dye roughly in proportion to their protein.

Assay [3] concerns MDA-MB-231. The experiment in a line: Cytotoxicity against human MDA-MB-231 cells by SRB assay. It counts as functional, cell-based. The procedure, abridged: (§2)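 Cells washed in PBS, resuspended in DFCI-1 medium and seeded in triplicate at 4000/0.2 mL/well. After 24 h attachment (37 °C, 6.5% CO2), cells got 0.1–40.0 μM compound (DMSO below 0.2% final; DMSO controls) for 48 h. Cells were then PBS-washed and SRB-stained, and dye was redissolved in 10 mM Tris·HCl and read at 550 nm. IC50 taken as 50% reduction of relative cell number.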

In assay [4] the test system is MDA-MB-435. The experiment in a line: Cytotoxicity against human MDA-MB-435 cells by SRB assay. The format is functional, cell-based. The method, boiled down:
as §2

Assay [5] has as its system MDA-MB-435. The assay is described as follows: Induction of apoptosis in human MDA-MB-435 cells assessed as change in nuclear morphology at 2.3 uM by fluorescence microscopy. The format is functional, cell-based. The method, boiled down:
as §1

Assay [6] deals with MDA-MB-435. The experiment in a line: Cytotoxicity against human MDA-MB-435 cells assessed as change from polarized to spherical cellular morphology by SRB assay. It counts as functional, cell-based.
Assay [7] in a line: Cytotoxicity against human 70N cells by SRB assay. The format is cell-based. The procedure, abridged:
as §2

Assay [8] concerns MDA-MB-231. The assay is described as follows: Cytotoxicity against human MDA-MB-231 cells assessed as change from polarized to spherical cellular morphology by SRB assay. The format is functional, cell-based.

As to `CC(=O)O[C@H]1C(=O)[C@@]2(C)[C@H]([C@H](OC(=O)c3ccccc3)[C@]3(O)C[C@H](OC(=O)[C@H](O)[C@@H](NC(=O)c4ccccc4)c4ccccc4)C(C)=C1C3(C)C)[C@]1(OC(C)=O)CO[C@@H]1C[C@@H]2O`, the outcome in the assay with MDA-MB-435 [1] was Active.
Take `CC1=C2CC[C@]3(C)[C@H](CC=C4[C@@H]5CC(C)(C)CC[C@@H]5C(=O)[C@H](O)[C@]43C)[C@@]2(C)C=C(O)C1=O` [REMANGILONE A]: the outcome in the assay on MDA-MB-435 [2], in the assay on MDA-MB-435 [5], in the assay with MDA-MB-435 [6] and in the assay on MDA-MB-231 [8] was Active. The IC50 in the assay on MDA-MB-231 [3] was determined as 6.6 µM; in the assay with MDA-MB-435 [4] it was 8.5 µM; in assay [7], 40.5 µM.

As usually defined, the IC50 is the concentration at which inhibition is half-maximal.
